Data published in ChEMBL document CHEMBL3612038, “N-Alkyl/aryl-4-(3-substituted-3-phenylpropyl)piperazine-1-carbothioamide as dual-action vaginal microbicides with reverse transcriptase inhibition” (Eur J Med Chem, 2015).
Values after ≈ are worked out from the molar mass of the structure shown.

How the values were obtained:
[1] = biological target: Human immunodeficiency virus type 1 reverse transcriptase (Human immunodeficiency virus 1) (UniProt Q72547); experiment: Inhibition of HIV1 reverse transcriptase at 100 ug/ml incubated for 1 hr by ELISA method
Procedure, shortened: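 Non-radioactive colorimetric ELISA: template/primer with dNTPs plus HIV-1 RT in lysis buffer ± compound (100 µg/mL), 1 h at 37 °C; RT-free buffer as negative control, nevirapine as positive control. Product captured on streptavidin plate 1 h at 37 °C, detected with anti-DIG-POD and ABTS, OD 405 nm.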

[2] = Spermicidal activity in liquefied human semen assessed as reduction in motile spermatozoa incubated at 37 degC for 30 mins; type: functional, Sperm; conditions: for minimal effective concentration: Homo sapiens, Sperm, Semen, 0.5 h, read-out: MEC
Procedure, shortened: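 Compounds dissolved in minimal DMSO, diluted with 0.85% saline to 1.0% test solution; liquefied human semen mixed 1:5 with test solution, vortexed 10 s; motile sperm scored by phase-contrast microscopy over 60 s in five fields. MEC = lowest concentration immobilizing 100% of sperm, still immotile after dilution with nutrient medium.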

Trichomonas vaginalis [3] = experiment: Anti-trichomonas activity against MTZ-susceptible Trichomonas vaginalis incubated for 3 to 48 hrs by trypan blue exclusion assay; type: functional
Procedure, shortened: (§1)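 Trichomonas vaginalis trophozoites (5 × 10^4/L as printed) in TYM medium; DMSO stocks (100.0 mg/mL) serially diluted in TYM to 0.1 mg/mL, DMSO/TYM vehicle controls. Anaerobic incubation at 37 °C; viability checked 3–48 h by microscopy (200×) with trypan blue exclusion. MIC = lowest concentration killing all cells within 48 h.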

Trichomonas vaginalis [4] = experiment: Anti-trichomonas activity against MTZ-resistant Trichomonas vaginalis incubated for 3 to 48 hrs by trypan blue exclusion assay; type: functional; procedure, shortened: as §1
Candida albicans = experiment: Antifungal activity against Candida albicans incubated for 48 hrs by broth micro-dilution method; type: functional
Procedure, shortened: (§2)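 Broth microdilution per NCCLS guidelines in RPMI 1640 buffered with MOPS; starting inoculum 1–5 × 10^3 CFU/mL; plates incubated at 35 °C, MIC read after 48 h.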

Cryptococcus neoformans = experiment: Antifungal activity against Cryptococcus neoformans incubated for 48 hrs by broth micro-dilution method; type: functional; procedure, shortened: as §2
Sporothrix schenckii = experiment: Antifungal activity against Sporothrix schenckii incubated for 48 hrs by broth micro-dilution method; type: functional; procedure, shortened: as §2
[5] = test system: Trichophyton mentagrophytes; experiment: Antifungal activity against Trichophyton mentagrophytes incubated for 48 hrs by broth micro-dilution method; type: functional; procedure, shortened: as §2
Aspergillus fumigatus = experiment: Antifungal activity against Aspergillus fumigatus incubated for 48 hrs by broth micro-dilution method; type: functional; procedure, shortened: as §2
Candida parapsilosis = experiment: Antifungal activity against Candida parapsilosis ATCC 22019 incubated for 48 hrs by broth micro-dilution method; type: functional; conditions: Lodderomyces parapsilosis, ATCC 22019, 48 h; procedure, shortened: as §2
HeLa = experiment: Cytotoxicity against human HeLa cells assessed as reduction in cell viability at 200 ug/ml incubated for 24 hrs by MTT assay; type: cell-based
Procedure, shortened: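 HeLa cells seeded at 5 × 10^4 per well, exposed 24 h to compound dilutions in culture medium or vehicle control; MTT (5 mg/mL in pH 7.4 buffer) added, formazan dissolved in DMSO, absorbance read at 540 nm.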

[6] = Effect on Lactobacillus jensenii ATCC 25258 62G assessed as effect on microbial proliferation at 200 ug/ml incubated for 24 hrs
Procedure, shortened: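 L. jensenii ATCC 25258 (strain 62G) in 6% Rogosa SL broth with 0.132% acetic acid; serial compound dilutions or vehicle in triplicate, ~1000 CFU per well, 24 h at 37 °C, humidified 5% CO2; growth read as OD610, expressed relative to control = 100.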

Trichomonas vaginalis [7] = experiment: Resistance index, ratio of MIC for MTZ-resistant Trichomonas vaginalis to MIC for MTZ-susceptible Trichomonas vaginalis; type: functional

| Structure (SMILES) | inhibition [1] [%] | MEC [2] [%] | minimal effective concentration [2] [µM] | MIC (Trichomonas vaginalis [3]) [µM] | MIC (Trichomonas vaginalis [4]) [µM] | MIC (Candida albicans) [µM] | MIC (Cryptococcus neoformans) [µM] | MIC (Sporothrix schenckii) [µM] | MIC [5] [µM] | MIC (Aspergillus fumigatus) [µM] | MIC (Candida parapsilosis) [µM] | Activity (HeLa) | Activity [6] | Ratio (Trichomonas vaginalis [7]) |
| --- | --- | --- | --- | --- | --- | --- | --- | --- | --- | --- | --- | --- | --- | --- |
| FC(F)(F)c1ccc(OC(CCN2CCN(C(=S)NC3CCCCC3)CC2)c2ccccc2)cc1 (centres undefined) | 24.3 | >1 | > 19800 | 64.3 (≈ 32.5 µg/mL) | 495 (≈ 250 µg/mL) | > 81.2 | > 81.2 | > 81.2 | > 81.2 | > 81.2 | > 81.2 | Non-toxic | Non-toxic | 2 |
| O=C(CCN1CCN(C(=S)NCCc2ccccc2)CC1)c1ccccc1 | 50.2 | 0.01 | 260 | 40.8 (≈ 15.6 µg/mL) | 164 (≈ 62.6 µg/mL) | > 81.2 | > 81.2 | > 81.2 | > 81.2 | > 81.2 | > 81.2 | Non-toxic | Non-toxic | 2 |
| OC(CCN1CCN(C(=S)NC2CCCCC2)CC1)c1ccccc1 (centres undefined) | 24.3 | 1 | 27700 | 173 (≈ 62.6 µg/mL) | 174 (≈ 62.8 µg/mL) | > 81.2 | > 81.2 | > 81.2 | > 81.2 | > 81.2 | > 81.2 | Non-toxic | Non-toxic | 2 |
| OC(CCN1CCN(C(=S)NCCc2ccccc2)CC1)c1ccccc1 (centres undefined) | 45.3 | 0.1 | 2610 | 40.6 (≈ 15.6 µg/mL) | 163 (≈ 62.6 µg/mL) | > 81.2 | > 81.2 | > 81.2 | > 81.2 | > 81.2 | > 81.2 | Non-toxic | Non-toxic | 4 |
| FC(F)(F)c1ccc(OC(CCN2CCN(C(=S)Nc3ccccc3)CC2)c2ccccc2)cc1 (centres undefined) | 21.1 | 0.05 | 1000 | 50.1 (≈ 25 µg/mL) | – | > 81.2 | > 81.2 | > 81.2 | > 81.2 | > 81.2 | > 81.2 | Non-toxic | Non-toxic | 2 |
| Cc1ncc([N+](=O)[O-])n1CCO [METRONIDAZOLE] | – | – | – | 19.7 (≈ 3.37 µg/mL) | 293 (≈ 50.1 µg/mL) | – | – | – | – | – | – | – | – | 15 |
| OC(CCN1CCN(C(=S)NCc2ccccc2)CC1)c1ccccc1 (centres undefined) | 47.2 | 0.05 | 1350 | 169 (≈ 62.6 µg/mL) | 339 (≈ 125 µg/mL) | > 81.2 | > 81.2 | > 81.2 | > 81.2 | > 81.2 | > 81.2 | Non-toxic | Non-toxic | 2 |
| O=C(CCN1CCN(C(=S)NC2CCCCC2)CC1)c1ccccc1 | 47.7 | 0.05 | 1390 | 43.3 (≈ 15.6 µg/mL) | 175 (≈ 62.8 µg/mL) | 34.7 (≈ 12.5 µg/mL) | 8.6 (≈ 3.09 µg/mL) | > 81.2 | 4.33 (≈ 1.56 µg/mL) | > 81.2 | > 81.2 | Non-toxic | Non-toxic | 2 |
| O=C(CCN1CCN(C(=S)NCc2ccccc2)CC1)c1ccccc1 | 58.3 | 0.1 | 2720 | 85.1 (≈ 31.3 µg/mL) | 341 (≈ 125 µg/mL) | 67.9 (≈ 25 µg/mL) | 8.47 (≈ 3.11 µg/mL) | > 81.2 | 4.22 (≈ 1.55 µg/mL) | > 81.2 | > 81.2 | Non-toxic | Non-toxic | 2 |
| OC(CCN1CCN(C(=S)Nc2ccccc2)CC1)c1ccccc1 (centres undefined) | – | 0.1 | 2820 | – | 352 (≈ 125 µg/mL) | > 81.2 | > 81.2 | > 81.2 | > 81.2 | > 81.2 | > 81.2 | Non-toxic | Non-toxic | 2 |
| FC(F)(F)c1ccc(OC(CCN2CCN(C(=S)NCCc3ccccc3)CC2)c2ccccc2)cc1 (centres undefined) | 38.4 | >1 | > 19000 | 47.3 (≈ 25 µg/mL) | 118 (≈ 62.5 µg/mL) | > 81.2 | > 81.2 | > 81.2 | > 81.2 | > 81.2 | > 81.2 | Non-toxic | Non-toxic | 2 |
| O=C(CCN1CCN(C(=S)Nc2ccccc2)CC1)c1ccccc1 | 49.2 | 0.1 | 2830 | 88.5 (≈ 31.3 µg/mL) | 354 (≈ 125 µg/mL) | > 81.2 | 17.6 (≈ 6.22 µg/mL) | > 81.2 | 17.6 (≈ 6.22 µg/mL) | > 81.2 | > 81.2 | Non-toxic | Non-toxic | 2 |
| FC(F)(F)c1ccc(OC(CCN2CCN(C(=S)NCc3ccccc3)CC2)c2ccccc2)cc1 (centres undefined) | 51 | >1 | > 19500 | 60.9 (≈ 31.3 µg/mL) | 243 (≈ 125 µg/mL) | > 81.2 | 12.1 (≈ 6.21 µg/mL) | > 81.2 | 6.07 (≈ 3.12 µg/mL) | > 81.2 | > 81.2 | Non-toxic | Non-toxic | 2 |
| OC(Cn1cncn1)(Cn1cncn1)c1ccc(F)cc1F [FLUCONAZOLE] | – | – | – | – | – | 3.26 (≈ 0.998 µg/mL) | 6.53 (≈ 2 µg/mL) | 6.53 (≈ 2 µg/mL) | > 81.2 | > 81.2 | 6.53 (≈ 2 µg/mL) | – | – | – |
